Measurements reported in ChEMBL document CHEMBL1158761, “Globosumones A-C, cytotoxic orsellinic acid esters from the Sonoran desert endophytic fungus Chaetomium globosum” (J Nat Prod, 2005).
Calls of active or inactive are those of the source. The rule behind the calls is not given here.

Legend:
NCI-H460 [1] = assay: Cytotoxicity against human NCI-H460 cells by MTT assay; format: functional, cell-based
Outline: (§1)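 Cells were exposed to samples dissolved in DMSO for 72 h in RPMI-1640 medium with 10% fetal bovine serum. Inhibition of proliferation was read by the tetrazolium-based colorimetric MTT viability assay. The panel comprised NCI-H460 lung, MCF-7 breast, SF-268 glioma and MIA Pa Ca-2 pancreatic carcinoma lines, plus normal primary WI-38 fibroblasts.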

SF-268 [2] = assay: Cytotoxicity against human SF268 cells; format: functional, cell-based; outline: as §1
[3] = Cytotoxicity against human WI38 cells; format: cell-based; settings: WI-38; outline: as §1
MCF7 [4] = assay: Cytotoxicity against human MCF7 cells by MTT assay; format: functional, cell-based; outline: as §1
MIA PaCa-2 [5] = assay: Cytotoxicity against human MIAPaCa2 cells; format: functional, cell-based; outline: as §1
[6] = Cytotoxicity against human WI38 cells at 10 ug/mL; format: cell-based; settings: wi-38
MIA PaCa-2 [7] = assay: Cytotoxicity against human MIAPaCa2 cells at 10 ug/mL; format: functional, cell-based
SF-268 [8] = assay: Cytotoxicity against human SF268 cells at 10 ug/mL; format: functional, cell-based
MCF7 [9] = assay: Cytotoxicity against human MCF7 cells at 10 ug/mL by MTT assay; format: functional, cell-based
NCI-H460 [10] = assay: Cytotoxicity against human NCI-H460 cells at 10 ug/mL by MTT assay; format: functional, cell-based

In the case of `C/C=C/C(=O)COC(=O)c1c(C)cc(O)cc1O` [GLOBOSUMONE A], the IC50 (NCI-H460 [1]) is reported as 6.5 µM, the IC50 (SF-268 [2]) is reported as 8.8 µM and the IC50 [3] is reported as 13 µM. The IC50 (MCF7 [4]) was 21.3 µM and the IC50 (MIA PaCa-2 [5]) was 10.6 µM.
With `C/C=C/C1OC2=C(C(=O)C[C@H](C)O2)C(=O)[C@@H]1O` (some centres not stated) [TRICHODION] the Activity [6] was “Not Active”, the Activity (MIA PaCa-2 [7]) was “inactive” and the Activity (SF-268 [8]) was “inactive”. The Activity (MCF7 [9]) was “inactive” and the Activity (NCI-H460 [10]) was “inactive”.
For `Cc1cc(O)cc(O)c1C(=O)O` [ORSELLINIC ACID], the Activity [6] was “Not Active”, the Activity (MIA PaCa-2 [7]) was “inactive” and the Activity (SF-268 [8]) was “inactive”. For the same molecule, the Activity (MCF7 [9]) was “inactive” and the Activity (NCI-H460 [10]) was “inactive”.
With `Cc1cc(O)cc(O)c1C(=O)OCC(=O)[C@@H](O)[C@H](C)O` [GLOBOSUMONE C] the Activity [6] was “Not Active”, the Activity (MIA PaCa-2 [7]) was “inactive” and the Activity (SF-268 [8]) was “inactive”. For the same molecule, the Activity (MCF7 [9]) was “inactive” and the Activity (NCI-H460 [10]) was “inactive”.
For `COc1cccc2c1C(=O)c1c(O)c3c(c(O)c1C2=O)C[C@@](O)(C(=O)CO)C[C@@H]3O[C@H]1C[C@H](N)[C@H](O)[C@H](C)O1` [DOXORUBICIN], the IC50 (NCI-H460 [1]) was 0.01 µM and the IC50 [3] was 0.3 µM.
Work on `Cc1cc(O)cc(O)c1C(=O)OCC(=O)C[C@H](C)O` [GLOBOSUMONE B] yielded an IC50 (NCI-H460 [1]) of 24.8 µM, an IC50 (SF-268 [2]) of 29.1 µM and an IC50 [3] of 14.2 µM. For the same molecule, the IC50 (MCF7 [4]) was 21.9 µM and the IC50 (MIA PaCa-2 [5]) was 30.2 µM.
